Results gathered from unrelated publications.
Compare with care: the assays were run in different laboratories. pEC50, pIC50, pKd, pKi: −log10 of the molar value.
OPRD1: Delta-type opioid receptor (OPRD1, Homo sapiens, UniProt P41143)
gag-pol reverse transcriptase: Gag-Pol polyprotein, reverse transcriptase (gag-pol, Human immunodeficiency virus 1, UniProt P03366)
gyrA: DNA gyrase subunit A (gyrA, Escherichia coli K-12, UniProt P0AES4)

SMILES | target | observed | action | method | endpoint | result
CNC(=O)[C@@]12C[C@@H]1[C@@H](n1cnc3c(NC)cc(C#Cc4ccc(Cl)s4)nc31)[C@H](O)[C@@H]2O | OPRD1 | ligand displacement | – | radioligand | pKi | < 5.00
Cc1cnc(-c2ccc(-c3ccc(NC(=O)Nc4c(F)cc(F)cc4F)cc3F)c3c2C(=O)NC3)[nH]1 | STE20-like serine/threonine-protein kinase (SLK, Homo sapiens, UniProt Q9H2G2) | binding | – | competition with immobilised ligand | pKd | 9.52
Cc1cc(C)cc(S(=O)(=O)c2c(C(=O)NCCCCNS(=O)(=O)c3ccc(F)cc3)[nH]c3ccc(Cl)cc23)c1 | gag-pol reverse transcriptase | enzyme activity | inhibitor | ELISA | pIC50 | 6.82
Cc1cc(C#N)ccc1C(=O)Nc1ccc(C(=O)N[C@@H](CC(N)=O)C(=O)Nc2ccc(C(=O)Nc3ccc(C(=O)Nc4ccc(C(=O)O)cc4)c(O)c3OC(C)C)cc2)cc1 | gyrA | enzyme activity | inhibitor | – | pIC50 | 5.77
CC1=C(/C=C/C2=CCC[C@]3(C)[C@@H]([C@H](C)CCCC(C)(C)O)CC[C@@H]23)C[C@@H](O)CC1 | Oxysterols receptor LXR-alpha (NR1H3, Homo sapiens, UniProt Q13133) | coactivator recruitment | agonist | TR-FRET | pEC50 | 7.00 to 8.00
Cc1cc(C)cc(S(=O)(=O)c2c(C(=O)NCCCNS(=O)(=O)c3ccccc3F)[nH]c3ccc(Cl)cc23)c1 | gag-pol reverse transcriptase | enzyme activity | inhibitor | ELISA | pIC50 | 7.12
CNc1nc(C#Cc2ccc(Cl)s2)nc2c1ncn2[C@H]1[C@H](O)[C@H](O)[C@]2(C(=O)OC(C)C)C[C@H]12 | OPRD1 | ligand displacement | – | radioligand | pKi | < 5.00
CCn1c(-c2nc3ccc(C(=O)N4CCCC(N)C4)cc3n2C)cc2ccccc21 (stereo not shown) | 5-hydroxytryptamine receptor 3A (HTR3A, Homo sapiens, UniProt P46098) | calcium signal | agonist | – | pEC50 | < 4.30
CC(C)Oc1c(NC(=O)c2ccc(NC(=O)[C@H](CC(N)=O)NC(=O)c3ccc(NC(=O)c4ccc(C#N)s4)cc3)cc2)ccc(C(=O)Nc2ccc(C(=O)O)cc2)c1O | gyrA | enzyme activity | inhibitor | – | pIC50 | 6.30
Cc1cc(C)cc(S(=O)(=O)c2c(C(=O)NCCCNS(=O)(=O)c3ccc([N+](=O)[O-])cc3)[nH]c3ccc(Cl)cc23)c1 | gag-pol reverse transcriptase | enzyme activity | inhibitor | ELISA | pIC50 | 6.92
CNC(=O)[C@@]12C[C@@H]1[C@@H](n1cnc3c(NC)nc(C#Cc4ccc(Cl)s4)nc31)[C@H](O)[C@@H]2O | OPRD1 | ligand displacement | – | radioligand | pKi | < 5.00
CC(C)Oc1c(N)ccc(C(=O)Nc2ccc(C(=O)N[C@@H](CC(N)=O)C(=O)Nc3ccc(C(=O)Nc4ccc(C(=O)Nc5ccc(C(=O)O)cc5)c(O)c4OC(C)C)cc3)cc2)c1O | gyrA | enzyme activity | inhibitor | – | pIC50 | 4.30
Cc1cc(C)cc(S(=O)(=O)c2c(C(=O)NCCCCNS(=O)(=O)c3ccc(Cl)cc3)[nH]c3ccc(Cl)cc23)c1 | gag-pol reverse transcriptase | enzyme activity | inhibitor | ELISA | pIC50 | 7.03
CNC(=O)[C@@]12C[C@@H]1[C@@H](n1cnc3c(NCCCO)nc(C#Cc4ccc(Cl)s4)nc31)[C@H](O)[C@@H]2O | OPRD1 | ligand displacement | – | radioligand | pKi | < 5.00
CC(C)Oc1c(NC(=O)c2ccc(NC(=O)[C@H](CC(N)=O)NC(=O)c3ccc(NC(=O)Cc4ccc(C#N)cc4)cc3)cc2)ccc(C(=O)Nc2ccc(C(=O)O)cc2)c1O | gyrA | enzyme activity | inhibitor | – | pIC50 | 4.79
O[C@@H]1[C@H](O)[C@@H]2C[C@@H]2[C@H]1n1cnc2c(NCc3cccc(Cl)c3)ncnc21 | OPRD1 | ligand displacement | – | radioligand | pKi | < 5.00
N#Cc1ccc(Nc2nc(N)cc(Oc3c(F)cc(-c4ccc(C#N)c(F)c4)cc3F)n2)cc1 | gag-pol reverse transcriptase | enzyme activity | inhibitor | – | pIC50 | 7.40
CC(C)Oc1c(NC(=O)c2ccc(NC(=O)[C@H](CC(N)=O)NC(=O)c3ccc(-c4nn[nH]c4-c4ccc(C#N)cc4)cc3)cc2)ccc(C(=O)Nc2ccc(C(=O)O)cc2)c1O | gyrA | enzyme activity | inhibitor | – | pIC50 | < 4.30
Cc1cc(C)cc(S(=O)(=O)c2c(C(=O)NCCCCCNS(=O)(=O)c3ccc([N+](=O)[O-])cc3)[nH]c3ccc(Cl)cc23)c1 | gag-pol reverse transcriptase | enzyme activity | inhibitor | ELISA | pIC50 | 6.80
N#Cc1ccc(Nc2nc(N)cc(Oc3ccc(-c4ccc(C#N)cc4)cc3Cl)n2)cc1 | gag-pol reverse transcriptase | enzyme activity | inhibitor | – | pIC50 | 7.52
N#Cc1ccc(COc2cccc(C3CCN(Cc4nc5ccc(C(=O)O)cc5n4C[C@@H]4CCO4)CC3)n2)c(F)c1 | Gastric inhibitory polypeptide receptor (GIPR, Homo sapiens, UniProt P48546) | cAMP | agonist | – | pEC50 | < 5.00
CNc1nc(C#Cc2ccc(Cl)s2)nc2c1ncn2[C@H]1[C@H](O)[C@H](O)[C@]2(C(=O)NCCN)C[C@H]12 | OPRD1 | ligand displacement | – | radioligand | pKi | < 5.00
Cc1cc(C)cc(S(=O)(=O)c2c(C(=O)NCCCCNS(=O)(=O)c3ccc(Br)cc3)[nH]c3ccc(Cl)cc23)c1 | gag-pol reverse transcriptase | enzyme activity | inhibitor | ELISA | pIC50 | 6.82
CNC(=O)[C@@]12C[C@@H]1[C@@H](n1cnc3c(NC)nc(C#Cc4ccc(Br)s4)nc31)[C@H](O)[C@@H]2O | OPRD1 | ligand displacement | – | radioligand | pKi | < 5.00
Cc1cc(C)cc(S(=O)(=O)c2c(C(=O)NCCCCCNS(=O)(=O)c3cccnc3)[nH]c3ccc(Cl)cc23)c1 | gag-pol reverse transcriptase | enzyme activity | inhibitor | ELISA | pIC50 | 7.02
